Experimental findings from publication PMC9893515 (Bioorganic chemistry, 2021) are described below.

Read-outs that look alike come from different tables or passages of the source. Some results are limits rather than exact numbers.

The target of this experiment is T1, recombinant human TDP2 (Homo sapiens, UniProt O95551).
T1 sequence (O95551 1-362): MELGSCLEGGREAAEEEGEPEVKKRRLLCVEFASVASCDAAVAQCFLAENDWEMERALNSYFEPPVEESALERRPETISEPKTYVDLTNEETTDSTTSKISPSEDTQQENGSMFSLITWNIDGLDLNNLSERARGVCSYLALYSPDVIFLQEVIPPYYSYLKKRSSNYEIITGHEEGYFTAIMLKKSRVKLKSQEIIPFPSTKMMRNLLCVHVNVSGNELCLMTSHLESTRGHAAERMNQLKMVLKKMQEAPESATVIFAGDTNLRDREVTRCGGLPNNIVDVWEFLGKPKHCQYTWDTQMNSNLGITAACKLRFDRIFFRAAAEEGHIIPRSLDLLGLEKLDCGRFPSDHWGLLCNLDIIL
In words: Recombinant TDP2 assay. The class given is biochemical. In a few lines: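 Human recombinant TDP2 (25 pM) with 1 nM 18-mer 5'-phosphotyrosyl ssDNA, 3'-α32P-cordycepin-labelled. Reaction ran 15 min at room temperature in Tris-HCl pH 7.5, KCl, MgCl2, EDTA, DTT, BSA and Tween 20. Stopped with formamide loading buffer, then 16% denaturing PAGE and phosphorimaging densitometry of product. […] IC50 is 50% enzyme inhibition.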

Setting [1] is: read-out: TDP2 inhibitory activity IC50, mean ± SD from at least three independent experiments, recombinant TDP2.

Regarding `N#Cc1ccc(OCc2noc3c2C(=O)c2cccnc2C3=O)cc1F` [Compound 69, 4-((4,9-Dioxo-4,9-dihydroisoxazolo[4,5-g]quinolin-3-yl)methoxy)-2-fluorobenzonitrile], the IC50 is 960 ± 200 nM.

Turning to `COc1ccc(-c2noc3c2C(=O)c2cccnc2C3=O)cc1OC` [Compound 70, 3-(3,4-Dimethoxyphenyl)isoxazolo[4,5-g]quinoline-4,9-dione], the IC50 came to 460 ± 150 nM.

As for `N#Cc1ccc(-c2noc3c2C(=O)c2cccnc2C3=O)c(F)c1` [Compound 71, 4-(4,9-Dioxo-4,9-dihydroisoxazolo[4,5-g]quinolin-3-yl)-3-fluorobenzonitrile], the IC50 came to 740 ± 250 nM.

As for “Ethyl 2-isopropyl-4,9-dioxo-4,9-dihydrofuro[2,3-g]quinoline-3-carboxylate [Compound 37]”, the IC50 under setting [1] was determined as 37000 ± 2000 nM.

With “Ethyl 2-isopropyl-4,9-dioxo-4,9-dihydrofuro[3,2-g]quinoline-3-carboxylate [Compound 38]”, the IC50 under setting [1] is above 111000 nM.
